Screening data: PubChem BioAssay, several laboratories
Shown are actives, neighbours in structure and some others; about 11% of the full set was active somewhere.
RORa activator: activators of human nuclear receptor RORA | actives 1.5% (n = 65,000) | P35398 | activation, % at 10 µM | CHO-K1 Gal4-RORA LBD luciferase reporter, luminescence; percent increase over mock-subtracted basal signal;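 active means activation above the mean of all tested compounds plus 3 SD, cut at about 49% in these data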;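 further: 0% = DMSO-treated RORA cells and 100% = added signal equal to DMSO minus mock-transfected cells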
SF1 activator: activators of human nuclear receptor SF-1; activation, % at 10 µM; Q13285; actives 1.9% (n = 65,000); CHO-K1 Gal4-SF-1 LBD luciferase reporter; % increase over DMSO SF-1-specific signal;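 active means activation above the mean activation of all tested compounds plus 3 SD, cut at about 50% in these data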
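Test system: CHO-K1 cells with Gal4–hSF-1 LBD chimera plus Gal4-driven luciferase; Input: 4,000 cells/well; Compound: 10 µM only; Times: 20 h compound treatment, 37 °C; Measured by: steady-glow luciferase luminescence, read after 15 min reagent incubation; Measure: percent activation versus DMSO; Control set: DMSO and mock-transfected background; Replicates: one test per compound.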
M1 agonist: M1 muscarinic receptor agonism | B-score at 10 µM | actives 3% (n = 64,000) | CHO-M1 cells, Fluo-4 calcium fluorescence, agonist mode; active compounds read high;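 active means fluorescence rise, raw or as B-score row- and column-corrected plate score, outside the 99.7% band of its plate's samples, either direction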
M1 antagonist: antagonists of rat M1 muscarinic receptor | CHO-M1 cells, Fluo-4 calcium, ACh EC80 antagonist mode; active compounds read low | actives 3.4% (n = 64,000) | B-score at 10 µM;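 active means calcium fluorescence response, raw or row-and-column corrected B-score, differing from the plate sample mean either way at a set confidence level, mostly lower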
Target sequence (P08482 whole entry, looked up): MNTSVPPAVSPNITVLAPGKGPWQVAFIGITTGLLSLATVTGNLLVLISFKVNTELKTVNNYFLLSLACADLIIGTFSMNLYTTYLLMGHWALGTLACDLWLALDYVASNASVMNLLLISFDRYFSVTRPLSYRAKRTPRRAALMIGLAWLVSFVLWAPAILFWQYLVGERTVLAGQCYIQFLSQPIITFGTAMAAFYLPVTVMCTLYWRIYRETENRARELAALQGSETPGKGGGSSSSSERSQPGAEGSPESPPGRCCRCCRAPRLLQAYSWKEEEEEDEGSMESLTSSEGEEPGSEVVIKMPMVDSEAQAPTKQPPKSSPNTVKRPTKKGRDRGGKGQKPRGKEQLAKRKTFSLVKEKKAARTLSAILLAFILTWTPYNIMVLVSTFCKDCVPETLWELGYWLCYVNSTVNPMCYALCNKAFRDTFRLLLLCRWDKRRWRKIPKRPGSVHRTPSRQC
mHtt clearance: compounds clearing mutant huntingtin protein; HeLa Exon1htt(103Q)mCFP, aggregate imaging; zero = plate's median compound well; inhibition, % at 1.5 µM; actives 0.42% (n = 47,000); AID 853;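 active means inhibition of aggregate fluorescence above about 70%, also judged a hit by eye on the cell image, limit read from the data, passing the limit was not always enough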;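 further: cells exposed to compound for three days before fixation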
D1 allo mod: allosteric modulators of human D1 dopamine receptor | AID 641 | HEK293 D1, CRE-luciferase, dopamine EC30 potentiation; actives deviate in either direction | actives 5.9% (n = 58,000) | B-score at 10 µM | P21728;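 active means luminescence count or its row- and column-corrected plate score outside the 99.7% band of the plate's sample wells, on either side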
D1 PAM confirm: confirmation of human D1 dopamine receptor allosteric modulators; shares compounds with D1 allo mod; HEK293 D1 CRE-luciferase, dopamine EC30 potentiation; active compounds read high; luminescence at 10 µM; actives 88% (n = 2,200); AID 642;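 active means luminescence in either of two replicates above the same-plate mean plus 3 SD of the low-dose dopamine control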
D1 ag no DA: secondary test of D1 modulators: activity without dopamine; shares compounds with D1 allo mod; AID 646; luminescence at 10 µM; HEK293 D1 CRE-luciferase, luminescence, no dopamine; active compounds read high; actives 0.8% (n = 1,900); in the data active means luminescence above about 3900
Isoprot counter: isoproterenol response counter-screen activity for D1 modulators; shares compounds with D1 allo mod; actives 63% (n = 2,200); calls only at 10 µM; AID 647; HEK293 D1 CRE-luciferase, isoproterenol EC30 counter-screen;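 active means luminescence in either replicate above plate mean of wells with a partly effective reference agonist dose plus 3 SD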;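 further: isoproterenol raises cAMP through native beta-adrenoceptor Gs so signal bypasses D1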
* = called active by the depositor; i = inactive; · = no result shown; + = active, no number.

SMILES | RORa activator | SF1 activator | M1 agonist | M1 antagonist | mHtt clearance | D1 allo mod | D1 PAM confirm | D1 ag no DA | Isoprot counter
COc1cc(C)nc(Nc2nc(C)c(C(C)=O)s2)n1 | -10 | -21 | 0.086 | 0.17 | -24 | · | · | · | ·
COC(=O)c1ccc(COC(=O)c2ccc(-n3cnnn3)cc2)o1 | 13 | 22 | -0.027 | -0.068 | 47 | 6* | 5052 | · | i
CCC(C)(C)n1nnnc1C(c1ccccn1)N1CCN(c2cccc(OC)c2)CC1 (configuration not stated) | · | · | · | · | 54 | · | · | · | ·
CCOc1ccc2nc(NC(=O)CSc3nc4c(c(=O)n(C)c(=O)n4C)n3C(C)C)sc2c1 | -21 | -10 | -0.49 | 1.2 | · | 4* | 10912* | 1684 | +
Cc1nnc2ccc(N3CCN(C(=O)c4ccccc4)CC3)nn12 | 7 | -14 | -0.69 | -0.96 | · | -0.43 | · | · | ·
CC(C)OC(=O)CSc1nnc(-c2cnccn2)n1-c1ccccc1 | 16 | 5 | -1.2 | 0.041 | 17 | 5.1* | 7372* | 1596 | i
O=C(CSc1ncc(-c2ccc(F)cc2)n1Cc1ccco1)Nc1nccs1 | 34 | 2 | 0.88 | -0.34 | 32 | -0.31 | · | · | ·
CCNc1nc(NC(C)(C)C)nc(N(CC)n2cnnc2)n1 | 2 | -11 | -0.39 | -0.99 | · | 2.7* | 8308* | 1680 | i
COc1ccc(C(=O)Nn2c(C)ccc2C)cc1OC | -5 | -16 | 0.11 | -0.23 | -36 | 9.6* | 11780* | 1660 | +
O=c1[nH]c(SCc2ccccc2Cl)nc2c1cnn2-c1ccccc1 | 11 | 3 | -0.89 | -0.0098 | · | 7.6* | 6188 | · | +
CCOC(=O)N1CCN(C(=O)CN(c2ccc(OCc3ccccc3)cc2)S(C)(=O)=O)CC1 | 3 | 8 | 0 | 0.073 | 58 | 0.091 | · | · | ·
N#Cc1cn(CC(=O)NCC2CCCO2)c2ccccc12 (configuration not stated) | -18 | 11 | 1.8 | -0.47 | -10 | 0.2 | · | · | ·
N#CC1=C(N)Oc2c(oc(CO)cc2=O)C1c1cccs1 (configuration not stated) | -5 | 4 | -0.012 | -0.48 | -55 | 0.27 | · | · | ·
CCOc1ccc(-c2noc(-c3cccnc3)n2)cc1OC | 57* | 14 | 0.46 | -0.61 | 36 | 4.3* | 10956* | 1728 | i
Cc1cc(NC(=O)CN2CCc3ccccc3C2)nc2c1c(=O)oc1ccccc12 | -15 | 0 | -0.47 | 0.3 | · | 0.88 | · | · | ·
O=c1cc(-c2ccccc2)c2ccccc2[nH]1 | -4 | 3 | 2.1 | 0.14 | · | 10* | 12072* | 1476 | +
COc1cc(OC)nc(NC(=O)CS(=O)(=O)c2ccccc2)n1 | -1 | -3 | -0.36 | -0.02 | · | -0.056 | · | · | ·
c1ccc(-c2nnc3sc(CN4CCc5ccccc54)cn23)cc1 | 16 | 30 | 0.7 | -0.74 | 0 | 2.6* | 15088* | 1624 | i
COCc1cc(C)nc(N2CCOCC2)c1C#N | 2 | 15 | 0.18 | 0.78 | · | · | · | · | ·
O=c1c(F)cn(C2CCCO2)c(=O)n1Cc1c(F)cccc1Cl (configuration not stated) | 11 | 0 | -0.015 | 0.00092 | 16 | 6.2* | 8312* | 1800 | +
Cc1cc(N2CCN(C(c3ccccc3)c3ccc(Cl)cc3)CC2)n2ncnc2n1 (configuration not stated) | -10 | 22 | 0.15 | -0.49 | · | 0.24 | · | · | ·
N#Cc1cnn(Cc2ccccc2)c1/N=C/N1CCOCC1 | -3 | -16 | -0.22 | -0.33 | · | 5.5* | 8140* | 1300 | i
COc1ccccc1-n1c(CNc2c(C)cccc2C)nnc1SCC(=O)N1CCOCC1 | -4 | -7 | -0.23 | 0.3 | -4 | -0.61 | · | · | ·
O=C(Cn1ncc2c1-c1ccccc1OC2)N1CCN(Cc2ccc3c(c2)OCO3)CC1 | -6 | 2 | 0.85 | -0.17 | · | 0.53 | · | · | ·
CC1CCN(C(=O)C2CCN(C(=O)c3cc4sccc4n3Cc3ccc(F)cc3)CC2)CC1 | 6 | 4 | 1.2 | -1.1 | · | · | · | · | ·
SMILES | RORa activator | SF1 activator | M1 agonist | M1 antagonist | mHtt clearance | D1 allo mod | D1 PAM confirm | D1 ag no DA | Isoprot counter
CC1(C)Cc2nc(-c3ccccc3)n3cnnc3c2CO1 | -20 | -7 | -0.56 | 0.26 | · | 9.5* | 13436* | 1760 | +
Cc1ccc(C2C(C#N)=C(N)Oc3n[nH]c(-c4cccs4)c32)s1 (configuration not stated) | 2 | 4 | -0.13 | -0.49 | -43 | 4.6* | 13468* | 1676 | i
Cc1ccccc1NC(=O)CCC(=O)OCCCC(F)(F)C(F)(F)F | 0 | 4 | 0.22 | 0.52 | · | 0.067 | · | · | ·
CS(=O)(=O)Nc1ccc(C(=O)NC2CCCC2)cc1 | -11 | 0 | 0.55 | 0.59 | 24 | · | · | · | ·
CSc1nc(SCCO)c2sc3nc(-c4ccco4)c4c(c3c2n1)CC(C)(C)OC4 | · | · | · | · | 2 | · | · | · | ·
O=C(O)C1CSC2(CCN(Cc3ccccc3)CC2)N1 (configuration not stated) | -21 | -8 | 0.22 | 0.0042 | · | -0.42 | · | · | ·
C=CCNc1nc(N)c(C(=O)c2ccc3c(c2)OCO3)s1 | 25 | 20 | -0.2 | -0.69 | 38 | 18* | 14852* | 1788 | +
CCC(=O)n1nc(-c2ccccc2)nc1NCc1ccccc1 | 9 | -2 | 0.4 | -0.046 | · | 0.58 | · | · | ·
CC(C#N)Sc1ncnc2sc3c(c12)CCC3 (configuration not stated) | -28 | -11 | 0.28 | -0.083 | -16 | 6.3* | 21012* | 1792 | +
CCC(=O)NC(C)C(c1cccs1)N1CCN(Cc2ccccc2)CC1 (configuration not stated) | · | · | · | · | -30 | · | · | · | ·
COc1ccc(NC(=O)C2CCCN2c2ccc(OC)c(OC)c2)cc1OC (configuration not stated) | -8 | -2 | 0.042 | 0.3 | · | 6* | 15612* | 1544 | +
C=CCSc1nnc2n(-c3ccccc3OC)c(=O)c3c4c(sc3n12)CCC4 | -5 | -9 | 0.33 | 0.031 | · | 5.7* | 11688* | 1704 | i
CC1CCN(C(=O)CSc2ccc3nnc(-c4ccccc4)n3n2)CC1 | -8 | -8 | -0.23 | 1.8 | · | 1.4 | · | · | ·
COc1ccc(-c2noc(COc3ccc4ccccc4c3Br)n2)cc1OC | 4 | -1 | 2.3 | 0.27 | · | 3.7* | 8636* | 1540 | i
COC(=O)c1cc(NC(=O)CSc2nc(C)cc(=O)[nH]2)cc(C(=O)OC)c1 | -14 | 6 | -0.012 | -0.28 | -14 | 2.9* | 6652* | 1452 | i
CCn1ncc(C2=NOC(C(=O)Nc3ccc4c(c3)OCO4)C2)c1C (configuration not stated) | -17 | 10 | 0.2 | 0.46 | · | 4.6* | 7668* | 1584 | i
C=CCOc1nc(N2CCCC2)nc(N2CCCC2)n1 | -2 | -2 | 0.053 | 0.19 | 23 | 24* | 26540* | 1648 | +
CCOc1ccc(S(=O)(=O)NCc2ccc(F)cc2)c2cccnc12 | -4 | -17 | 0.23 | 0.44 | 32 | 10* | 10944* | · | +
CC(=O)c1ccc(-c2nc3ccccc3n2C)o1 | 28 | 25 | 0.81 | 0.42 | 25 | 0.059 | · | · | ·
